Measurements reported in ChEMBL document CHEMBL1139103, “Identification of novel glycine sulfonamide antagonists for the EP1 receptor” (Bioorg Med Chem Lett, 2007).

Experiments:
[1] = target: T1, Prostaglandin E2 receptor EP1 subtype (Homo sapiens, UniProt P34995); assay: Antagonist activity at human EP1 expressed in CHOK1 cells receptor assessed as inhibition of intracellular calcium mobilization by FLIPR assay; assay type: functional, cell-based, CHO-K1
T1 sequence (P34995 whole entry): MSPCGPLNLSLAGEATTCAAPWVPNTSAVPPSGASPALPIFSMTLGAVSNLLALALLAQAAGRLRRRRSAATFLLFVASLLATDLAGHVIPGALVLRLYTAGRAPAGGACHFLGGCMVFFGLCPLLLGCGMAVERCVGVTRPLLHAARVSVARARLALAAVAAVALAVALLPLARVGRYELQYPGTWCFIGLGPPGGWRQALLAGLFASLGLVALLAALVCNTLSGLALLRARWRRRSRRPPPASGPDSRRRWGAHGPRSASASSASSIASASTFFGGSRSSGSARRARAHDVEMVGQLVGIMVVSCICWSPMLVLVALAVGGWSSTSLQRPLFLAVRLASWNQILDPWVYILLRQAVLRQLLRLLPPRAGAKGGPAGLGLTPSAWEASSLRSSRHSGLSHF
Summary of the method: (§1)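 Stable EP1- or EP3-transfected CHO-K1 whole cells loaded with calcium-sensitive dye Fluo-3; inhibition of PGE2-evoked intracellular Ca2+ mobilisation read on a fluorimetric imaging plate reader (FLIPR). IC50s converted to pKi. Means of at least two experiments unless specified.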

[2] = target: T1, Prostaglandin E2 receptor EP1 subtype; assay: Displacement of [3H]PGE2 from EP1 expressed in CHO cells; assay type: cell-based
Summary of the method: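 Membranes from stable EP1-transfected CHO-K1 cells incubated with compound and [3H]-PGE2 (3 nM final) for 30 min at 30 °C. Bound radioactivity counted by liquid scintillation. Means of at least four experiments.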

[3] = target: Cytochrome P450 2C19 (Homo sapiens, UniProt P33261); assay: Inhibition of CYP2C19; assay type: ADME
Cytochrome P450 2C19, sequence (P33261 whole entry): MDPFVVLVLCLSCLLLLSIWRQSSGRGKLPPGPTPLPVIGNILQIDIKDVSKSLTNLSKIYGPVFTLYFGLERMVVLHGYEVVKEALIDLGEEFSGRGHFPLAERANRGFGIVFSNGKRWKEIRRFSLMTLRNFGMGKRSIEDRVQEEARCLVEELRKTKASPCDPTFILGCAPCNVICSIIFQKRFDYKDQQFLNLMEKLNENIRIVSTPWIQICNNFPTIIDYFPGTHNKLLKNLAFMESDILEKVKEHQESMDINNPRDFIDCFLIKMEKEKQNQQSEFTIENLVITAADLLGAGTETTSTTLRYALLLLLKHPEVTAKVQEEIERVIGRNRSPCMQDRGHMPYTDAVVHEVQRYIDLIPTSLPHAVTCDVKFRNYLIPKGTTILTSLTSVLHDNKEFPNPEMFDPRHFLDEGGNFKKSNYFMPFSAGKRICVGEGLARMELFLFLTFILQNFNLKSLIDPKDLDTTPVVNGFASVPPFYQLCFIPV

[4] = target: T2, Cytochrome P450 1A2 (Homo sapiens, UniProt P05177); assay: Inhibition of CYP1A2; assay type: ADME
T2 sequence (P05177 whole entry): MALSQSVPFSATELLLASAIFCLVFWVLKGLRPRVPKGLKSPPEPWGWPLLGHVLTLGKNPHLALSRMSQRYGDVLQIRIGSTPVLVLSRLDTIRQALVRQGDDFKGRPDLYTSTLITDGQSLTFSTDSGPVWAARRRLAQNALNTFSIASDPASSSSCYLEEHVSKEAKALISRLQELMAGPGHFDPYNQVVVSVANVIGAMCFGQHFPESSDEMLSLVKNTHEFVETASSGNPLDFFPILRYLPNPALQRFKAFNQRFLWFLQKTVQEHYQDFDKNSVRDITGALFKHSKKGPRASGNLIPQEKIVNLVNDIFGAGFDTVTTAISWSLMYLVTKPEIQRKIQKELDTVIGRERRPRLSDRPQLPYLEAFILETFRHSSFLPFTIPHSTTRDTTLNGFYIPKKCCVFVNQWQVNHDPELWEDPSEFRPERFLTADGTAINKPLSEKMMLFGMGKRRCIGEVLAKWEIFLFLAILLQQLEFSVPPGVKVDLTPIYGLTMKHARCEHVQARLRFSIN

[5] = target: T3, Thromboxane A2 receptor (Homo sapiens, UniProt P21731); assay: Inhibition of TP receptor
T3 sequence (P21731 whole entry): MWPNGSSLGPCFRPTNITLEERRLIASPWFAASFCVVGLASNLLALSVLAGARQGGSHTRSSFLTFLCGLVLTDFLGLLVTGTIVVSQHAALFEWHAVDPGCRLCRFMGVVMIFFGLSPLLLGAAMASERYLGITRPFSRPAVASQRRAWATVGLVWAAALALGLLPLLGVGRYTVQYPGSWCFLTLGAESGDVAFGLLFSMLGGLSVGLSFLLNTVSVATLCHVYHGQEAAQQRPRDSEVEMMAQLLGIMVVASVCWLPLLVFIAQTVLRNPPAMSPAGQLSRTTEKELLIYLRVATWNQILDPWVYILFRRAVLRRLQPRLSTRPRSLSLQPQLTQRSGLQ

[6] = target: Cytochrome P450 3A4 (Homo sapiens, UniProt P08684); assay: Inhibition of CYP3A4; assay type: ADME
Cytochrome P450 3A4, sequence (P08684 whole entry): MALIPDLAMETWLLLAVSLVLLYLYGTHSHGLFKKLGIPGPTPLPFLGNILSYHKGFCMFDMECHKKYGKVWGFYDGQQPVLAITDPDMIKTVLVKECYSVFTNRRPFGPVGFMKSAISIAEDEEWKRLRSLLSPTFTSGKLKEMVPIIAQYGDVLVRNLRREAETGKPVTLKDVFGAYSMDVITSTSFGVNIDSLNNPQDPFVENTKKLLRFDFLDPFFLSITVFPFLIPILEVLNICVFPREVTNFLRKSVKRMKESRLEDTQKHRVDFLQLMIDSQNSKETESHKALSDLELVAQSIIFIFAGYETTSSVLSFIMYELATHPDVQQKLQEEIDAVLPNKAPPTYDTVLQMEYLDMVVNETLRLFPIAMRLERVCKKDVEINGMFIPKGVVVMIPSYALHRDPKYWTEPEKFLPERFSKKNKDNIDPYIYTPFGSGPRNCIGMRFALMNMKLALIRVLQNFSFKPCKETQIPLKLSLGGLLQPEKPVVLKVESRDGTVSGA

[7] = target: Cytochrome P450 2C9 (Homo sapiens, UniProt P11712); assay: Inhibition of CYP2C9; assay type: ADME
Cytochrome P450 2C9, sequence (P11712 whole entry): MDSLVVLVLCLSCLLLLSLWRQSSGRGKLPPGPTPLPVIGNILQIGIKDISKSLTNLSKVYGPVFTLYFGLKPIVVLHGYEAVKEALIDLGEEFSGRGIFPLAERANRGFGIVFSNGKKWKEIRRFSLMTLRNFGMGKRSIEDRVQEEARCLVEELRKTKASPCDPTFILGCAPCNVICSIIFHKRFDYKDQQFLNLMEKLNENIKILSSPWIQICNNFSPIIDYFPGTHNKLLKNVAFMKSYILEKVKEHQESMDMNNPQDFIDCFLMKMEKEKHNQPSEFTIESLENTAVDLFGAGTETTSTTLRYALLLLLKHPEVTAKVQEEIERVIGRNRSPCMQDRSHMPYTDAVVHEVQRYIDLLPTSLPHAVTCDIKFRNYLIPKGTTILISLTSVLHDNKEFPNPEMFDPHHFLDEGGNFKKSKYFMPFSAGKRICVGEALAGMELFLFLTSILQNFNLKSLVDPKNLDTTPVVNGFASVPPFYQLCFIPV

[8] = target: Prostaglandin F2-alpha receptor (Homo sapiens, UniProt P43088); assay: Inhibition of FP receptor
Prostaglandin F2-alpha receptor, sequence (P43088 whole entry): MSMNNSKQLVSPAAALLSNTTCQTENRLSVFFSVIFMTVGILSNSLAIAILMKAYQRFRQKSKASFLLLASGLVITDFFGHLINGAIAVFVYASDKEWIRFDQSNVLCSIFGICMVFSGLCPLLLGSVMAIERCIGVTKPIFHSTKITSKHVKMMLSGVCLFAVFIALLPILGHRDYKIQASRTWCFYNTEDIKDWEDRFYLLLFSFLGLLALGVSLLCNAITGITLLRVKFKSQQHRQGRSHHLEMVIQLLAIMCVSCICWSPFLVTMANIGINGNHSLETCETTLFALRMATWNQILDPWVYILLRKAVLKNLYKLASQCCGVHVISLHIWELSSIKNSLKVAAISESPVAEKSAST

[9] = target: T4, Prostaglandin E2 receptor EP3 subtype (Homo sapiens, UniProt P43115); assay: Antagonist activity at human EP3 expressed in CHOK1 cells receptor assessed as inhibition intracellular calcium mobilization by FLIPR assay; assay type: functional, cell-based, CHO-K1; summary of the method: as §1
T4 sequence (P43115 whole entry): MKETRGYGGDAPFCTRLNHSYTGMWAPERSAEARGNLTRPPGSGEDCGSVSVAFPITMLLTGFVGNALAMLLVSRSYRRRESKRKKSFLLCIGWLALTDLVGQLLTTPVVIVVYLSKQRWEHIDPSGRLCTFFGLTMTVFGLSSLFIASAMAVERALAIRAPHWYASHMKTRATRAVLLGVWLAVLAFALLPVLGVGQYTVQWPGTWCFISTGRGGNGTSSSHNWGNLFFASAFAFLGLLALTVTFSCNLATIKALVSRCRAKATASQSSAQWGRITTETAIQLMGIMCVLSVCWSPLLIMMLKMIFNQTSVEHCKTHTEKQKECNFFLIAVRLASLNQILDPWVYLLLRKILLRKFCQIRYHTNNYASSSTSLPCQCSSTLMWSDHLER

[10] = species on record: Homo sapiens; assay: Selectivity for EP1 receptor over EP3 receptor
[11] = target: Cytochrome P450 2D6 (Homo sapiens, UniProt P10635); assay: Inhibition of CYP2D6; assay type: ADME
Cytochrome P450 2D6, sequence (P10635 whole entry): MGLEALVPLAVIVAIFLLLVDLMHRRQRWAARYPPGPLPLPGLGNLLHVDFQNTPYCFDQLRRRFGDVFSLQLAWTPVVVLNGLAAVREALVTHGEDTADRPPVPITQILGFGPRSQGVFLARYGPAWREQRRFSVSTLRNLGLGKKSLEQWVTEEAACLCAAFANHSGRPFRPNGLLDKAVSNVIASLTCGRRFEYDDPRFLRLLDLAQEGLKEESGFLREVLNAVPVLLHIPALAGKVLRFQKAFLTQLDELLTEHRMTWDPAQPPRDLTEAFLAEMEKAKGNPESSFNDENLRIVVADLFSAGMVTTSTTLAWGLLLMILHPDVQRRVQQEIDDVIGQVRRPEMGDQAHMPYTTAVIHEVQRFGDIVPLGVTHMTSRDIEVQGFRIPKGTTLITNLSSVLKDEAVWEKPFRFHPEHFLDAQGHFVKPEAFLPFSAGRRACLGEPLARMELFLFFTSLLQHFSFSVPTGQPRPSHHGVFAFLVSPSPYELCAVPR

[12] = target: T1, Prostaglandin E2 receptor EP1 subtype; assay: Antagonist activity at human EP1 receptor expressed in CHO cells receptor by […] reporter gene assay; assay type: functional, cell-based; conditions: read-out: pA2 (converted)
Summary of the method: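 CHO cells stably co-transfected with NFAT reporter gene and human EP1 (pCIN3) were quiesced 24 h before assay. PGE2 concentration-response curves run without antagonist and with five antagonist concentrations, 4 h incubation, luciferase readout. Dose ratios from PGE2 EC50s; log(dose ratio − 1) vs log[antagonist] fitted by linear regression to give pA2 and slope.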

Row | Ki [1] [nM] | Compound | other results
1 | 66.1 | COc1ccc(CCNC(=O)CN(c2ccccc2C)S(=O)(=O)c2ccc(C)cc2)c(F)c1OC | 
2 | 676 | Cc1ccc(S(=O)(=O)N(CC(=O)NCc2ccc(Cl)cc2)c2cccnc2C)cc1 | Ki [2]: 200 nM
3 | 38.9 | COc1ccc(CCNC(=O)CN(c2ccccc2C)S(=O)(=O)c2ccc(C)cc2)cc1OC | 
4 | 1660 | CCc1ccccc1N(CC(=O)NCCc1ccc(OC)c(OC)c1)S(=O)(=O)c1cccc(C)c1 | 
5 | 170 | COc1ccc(CCNC(=O)CN(c2ccccc2C)S(=O)(=O)c2ccc(C)cc2)cc1 | 
6 | > 1450 | Cc1ccc(S(=O)(=O)N(CC(=O)NCc2ccc(Cl)cc2)c2ccccn2)cc1 | Ki [2]: > 1000 nM
7 | 35.5 | CCc1ccccc1N(CC(=O)NCc1ccc(OC)cc1)S(=O)(=O)c1ccc(C)cc1 | Ki [2]: 25.1 nM
8 | 30.9 | COc1ccc(CCNC(=O)CN(c2cccc(C(F)(F)F)c2)S(=O)(=O)c2ccc(C)cc2)cc1OC | 
9 | 2000 | CCc1ccccc1N(CC(=O)NCCc1ccc(OC)c(OC)c1)S(=O)(=O)c1ccccc1Cl | 
10 | > 1450 | Cc1ccc(S(=O)(=O)N(CC(=O)NCc2ccc(Cl)cc2)c2ccc(C)nc2)cc1 | Ki [2]: > 1000 nM
11 | 1410 | CCc1ccccc1N(CC(=O)NCc1cccc(Cl)c1)S(=O)(=O)c1ccc(C)cc1 | Ki [2]: 251 nM
12 | 209 | CCc1ccccc1N(CC(=O)NCc1ccc(C(F)(F)F)cc1)S(=O)(=O)c1ccc(C)cc1 | 
13 | 1350 | Cc1ccc(S(=O)(=O)N(CC(=O)NCCc2ccccc2)c2ccccc2C)cc1 | 
14 | 1290 | COc1ccc(CCNC(=O)CN(c2ccc(Cl)cc2)S(=O)(=O)c2ccc(C)cc2)cc1OC | 
15 | 1070 | CCc1ccccc1N(CC(=O)NCc1ccccc1OC)S(=O)(=O)c1ccc(C)cc1 | 
16 | 22.9 | CCc1ccccc1N(CC(=O)NCc1ccc(Br)cc1)S(=O)(=O)c1ccc(C)cc1 | 
17 | 224 | CCc1ccccc1N(CC(=O)NCc1ccccc1)S(=O)(=O)c1ccc(C)cc1 | Ki [2]: 63.1 nM
18 | 3.72 | CNS(=O)(=O)c1cc(CCNC(=O)CN(c2ccccc2C)S(=O)(=O)c2ccc(C)cc2)ccc1O | 
19 | 69.2 | CCc1ccccc1N(CC(=O)NCCc1ccc(OC)c(OC)c1)S(=O)(=O)c1ccc(OC(F)(F)F)cc1 | 
20 | 240 | CCc1ccccc1N(CC(=O)NCCc1ccc(OC)c(OC)c1)S(=O)(=O)c1cccc(C#N)c1 | 
21 | 661 | Cc1ccc(S(=O)(=O)N(CC(=O)NCCc2ccc(Cl)cc2)c2ccccc2C)cc1 | 
22 | 166 | CCc1ccccc1N(CC(=O)NCCc1ccc(OC)c(OC)c1)S(=O)(=O)c1ccccc1C | 
23 | 708 | CCc1ccccc1N(CC(=O)NCCc1ccc(OC)c(OC)c1)S(=O)(=O)c1cccc(OC(F)(F)F)c1 | 
24 | > 1450 | Cc1ccc(S(=O)(=O)N(CC(=O)NCc2ccc(Cl)cc2)c2ncccc2C)cc1 | Ki [2]: 794 nM
25 | 138 | CCc1ccccc1N(CC(=O)NCc1cccc(OC)c1)S(=O)(=O)c1ccc(C)cc1 | Ki [2]: 79.4 nM
26 | > 1450 | Cc1ccc(S(=O)(=O)N(CC(=O)NCc2ccc(Cl)cc2)c2ccc(C)cn2)cc1 | Ki [2]: > 1000 nM

Row | Ki [1] [nM] | Compound | other results
27 | > 3800 | COc1ccc(CCNC(=O)CN(c2ccc(Br)cc2)S(=O)(=O)c2ccc(C)cc2)cc1OC | 
28 | > 1580 | COc1ccc(N(CC(=O)NCCc2ccc(OC)c(OC)c2)S(=O)(=O)c2ccc(C)cc2)cc1 | 
29 | 204 | Cc1ccc(S(=O)(=O)N(CC(=O)NCCc2cccc(O)c2)c2ccccc2C)cc1 | 
30 | 61.7 | COc1ccc(CCNC(=O)CN(c2cccc(Cl)c2)S(=O)(=O)c2ccc(C)cc2)cc1OC | 
31 | 19.1 | CCc1ccccc1N(CC(=O)NCCc1ccc(OC)c(OC)c1)S(=O)(=O)c1ccc(C(F)(F)F)cc1 | 
32 | 11.5 | CCc1ccccc1N(CC(=O)NCc1ccc(Cl)cc1)S(=O)(=O)c1ccc(C)cc1 | IC50 [3]: 2000 nM; IC50 [4]: 31600 nM; Ki [2]: 10 nM; IC50 [5]: > 10000 nM; IC50 [6]: 251 nM; IC50 [7]: 6310 nM; IC50 [8]: 4170 nM; Ki [9]: 794 nM; Ratio pKi [10]: 100; IC50 [11]: 100000 nM
33 | 61.7 | COc1ccc(CCNC(=O)CN(c2cccc(C)c2)S(=O)(=O)c2ccc(C)cc2)cc1OC | 
34 | 282 | CCc1ccccc1N(CC(=O)NCc1ccc(OC)c(OC)c1)S(=O)(=O)c1ccc(C)cc1 | Ki [2]: 25.1 nM
35 | 589 | Cc1ccc(S(=O)(=O)N(CC(=O)NCc2ccc(Cl)cc2)c2ccnn2C)cc1 | Ki [2]: 398 nM
36 | 170 | CCc1ccccc1N(CC(=O)NCCc1ccc(OC)c(OC)c1)S(=O)(=O)c1ccc(OC)cc1 | 
37 | 12.9 | COc1ccc(CCNC(=O)CN(c2cccc(C)c2C)S(=O)(=O)c2ccc(C)cc2)cc1OC | 
38 | 741 | COc1ccc(CCNC(=O)CN(c2ccccc2C)S(=O)(=O)c2ccccc2)cc1OC | 
39 | 13.5 | CCc1ccccc1N(CC(=O)NCCc1ccc(OC)c(OC)c1)S(=O)(=O)c1ccc(C)cc1 | Kb [12]: 5.01 nM
40 | 72.4 | CCn1nccc1N(CC(=O)NCc1ccc(Cl)cc1)S(=O)(=O)c1ccc(C)cc1 | Ki [2]: 158 nM
41 | > 1450 | Cc1ccc(S(=O)(=O)N(CC(=O)NCc2ccc(Cl)cc2)c2cccc(C)n2)cc1 | Ki [2]: > 1000 nM
42 | > 1450 | Cc1ccc(S(=O)(=O)N(CC(=O)NCc2ccc(Cl)cc2)c2cccnc2)cc1 | Ki [2]: > 1000 nM
43 | 89.1 | Cc1ccc(S(=O)(=O)N(CC(=O)NCCc2ccc(NS(C)(=O)=O)cc2)c2ccccc2C)cc1 | 
44 | 427 | CCc1ccccc1N(CC(=O)NCc1cccc(OC(F)(F)F)c1)S(=O)(=O)c1ccc(C)cc1 | 
45 | 28.8 | CCc1ccccc1N(CC(=O)NCCc1ccc(OC)c(OC)c1)S(=O)(=O)c1ccc(Br)cc1 | 
46 | 589 | COc1ccc(CCNC(=O)CN(c2ccccc2)S(=O)(=O)c2ccc(C)cc2)cc1OC | 
47 | 34.7 | COc1ccc(CCNC(=O)CN(c2cccc(Br)c2)S(=O)(=O)c2ccc(C)cc2)cc1OC | 
48 | > 3160 | CCc1ccccc1N(CC(=O)NCCc1ccc(OC)c(OC)c1)S(=O)(=O)c1ccccc1C#N | 
49 | 135 | CCc1ccccc1N(CC(=O)NCc1ccccc1F)S(=O)(=O)c1ccc(C)cc1 | 
50 | 31.6 | CCc1ccccc1N(CC(=O)NCCc1ccc(OC)c(OC)c1)S(=O)(=O)c1ccc(C#N)cc1 | 
51 | > 1580 | COc1ccc(CCNC(=O)CN(c2ccc(F)cc2)S(=O)(=O)c2ccc(C)cc2)cc1OC | 
52 | > 1120 | COc1ccc(CCNC(=O)CN(c2ccc(C)cc2)S(=O)(=O)c2ccc(C)cc2)cc1OC | 
